Test results: ChEMBL document CHEMBL5108036, “A concise SAR-analysis of antimicrobial cationic amphipathic barbiturates for an improved activity-toxicity profile” (Eur J Med Chem, 2022)

Key:
Staphylococcus aureus = experiment: Antibacterial activity against Staphylococcus aureus ATCC 9144 incubated for 48 hrs and measured by broth microdilution assay; assay type: functional
Method in brief: (§1)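 MICs in µg/mL were measured against the reference strains S. aureus ATCC 9144, B. subtilis 168, E. coli ATCC 25922 and P. aeruginosa ATCC 27853. Compounds were tested as di-TFA salts.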

Bacillus subtilis = experiment: Antibacterial activity against Bacillus subtilis 168 incubated for 48 hrs and measured by broth microdilution assay; assay type: functional; method in brief: as §1
Escherichia coli = experiment: Antibacterial activity against Escherichia coli ATCC 25922 incubated for 48 hrs and measured by broth microdilution assay; assay type: functional; method in brief: as §1
Pseudomonas aeruginosa = experiment: Antibacterial activity against Pseudomonas aeruginosa ATCC 27853 incubated for 48 hrs and measured by broth microdilution assay; assay type: functional; method in brief: as §1
[1] = Hemolytic activity in human RBC measured after 1 hr by microplate reader method; assay type: toxicity, cell-based, Erythrocyte; conditions: human, human red blood cells (erythrocytes)
Method in brief: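 Human red blood cell lysis was used as the cytotoxicity read-out, expressed as EC50 in µg/mL. The highest concentration tested was 500 µM. Compounds were tested as di-TFA salts.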

Molecule `N=C(N)NCCCCN1C(=O)N(CCCCNC(=N)N)C(=O)C(Cc2ccc(Br)c3ccccc23)(Cc2ccc(Br)c3ccccc23)C1=O.O=C(O)C(F)(F)F.O=C(O)C(F)(F)F` has an MIC (Staphylococcus aureus) of 4 µg/mL, an MIC (Bacillus subtilis) of 4 µg/mL and an MIC (Escherichia coli) of 4 µg/mL. It also gave an MIC (Pseudomonas aeruginosa) of 8 µg/mL and an EC50 at 1 h [1] of 36 µg/mL.

Work on `N=C(N)NCCCCCCN1C(=O)N(CCCCCCNC(=N)N)C(=O)C(Cc2cc(Br)cc(Br)c2)(Cc2cc(Br)cc(Br)c2)C1=O.O=C(O)C(F)(F)F.O=C(O)C(F)(F)F` yielded an MIC (Staphylococcus aureus) of 4 µg/mL, an MIC (Bacillus subtilis) of 4 µg/mL and an MIC (Escherichia coli) of 4 µg/mL. For the same molecule, the MIC (Pseudomonas aeruginosa) was 32 µg/mL and the EC50 at 1 h [1] was 57 µg/mL.

`N=C(N)N[C@H]1CC[C@@H](N2C(=O)N([C@H]3CC[C@@H](NC(=N)N)CC3)C(=O)C(Cc3cc(Br)cc(Br)c3)(Cc3cc(Br)cc(Br)c3)C2=O)CC1.O=C(O)C(F)(F)F.O=C(O)C(F)(F)F` showed an MIC (Staphylococcus aureus) of 2 µg/mL, an MIC (Bacillus subtilis) of 1 µg/mL and an MIC (Escherichia coli) of 4 µg/mL. The MIC (Pseudomonas aeruginosa) was 4 µg/mL and the EC50 at 1 h [1] was 30 µg/mL.

`NCCCCN1C(=O)N(CCCCN)C(=O)C(Cc2ccc(C(F)(F)F)cc2)(Cc2cc(Br)cc(Br)c2)C1=O.O=C(O)C(F)(F)F.O=C(O)C(F)(F)F` showed an MIC (Staphylococcus aureus) of 16 µg/mL, an MIC (Bacillus subtilis) of 8 µg/mL and an MIC (Escherichia coli) of 32 µg/mL. The MIC (Pseudomonas aeruginosa) was 64 µg/mL and the EC50 at 1 h [1] was 342 µg/mL.

`CN(C)CCCCN1C(=O)N(CCCCN(C)C)C(=O)C(Cc2cc(Br)cc(Br)c2)(Cc2cc(Br)cc(Br)c2)C1=O.O=C(O)C(F)(F)F.O=C(O)C(F)(F)F` showed an MIC (Staphylococcus aureus) of 8 µg/mL, an MIC (Bacillus subtilis) of 4 µg/mL and an MIC (Escherichia coli) of 8 µg/mL. It also gave an MIC (Pseudomonas aeruginosa) of 64 µg/mL and an EC50 at 1 h [1] of 157 µg/mL.

`N=C(N)NCCCCN1C(=O)N(CCCCNC(=N)N)C(=O)C(Cc2c(Br)cc(Br)cc2Br)(Cc2c(Br)cc(Br)cc2Br)C1=O.O=C(O)C(F)(F)F.O=C(O)C(F)(F)F` gave an MIC (Staphylococcus aureus) of 2 µg/mL, an MIC (Bacillus subtilis) of 1 µg/mL and an MIC (Escherichia coli) of 4 µg/mL. It also gave an MIC (Pseudomonas aeruginosa) of 4 µg/mL and an EC50 at 1 h [1] of 30 µg/mL.

With `CC(C)(C)c1ccc(CC2(Cc3cc(Br)cc(Br)c3)C(=O)N(CCCN)C(=O)N(CCCN)C2=O)cc1.O=C(O)C(F)(F)F.O=C(O)C(F)(F)F` the MIC (Staphylococcus aureus) was 4 µg/mL, the MIC (Bacillus subtilis) was 2 µg/mL and the MIC (Escherichia coli) was 8 µg/mL. For the same molecule, the MIC (Pseudomonas aeruginosa) was 8 µg/mL and the EC50 at 1 h [1] was 47 µg/mL.

In the case of `NCCCN1C(=O)N(CCCN)C(=O)C(Cc2cc(Br)cc(Br)c2)(Cc2cc(Br)cc(Br)c2)C1=O.O=C(O)C(F)(F)F.O=C(O)C(F)(F)F`, the MIC (Staphylococcus aureus) is reported as 4 µg/mL, the MIC (Bacillus subtilis) is reported as 4 µg/mL and the MIC (Escherichia coli) is reported as 8 µg/mL. For the same molecule, the MIC (Pseudomonas aeruginosa) was 8 µg/mL and the EC50 at 1 h [1] was 99 µg/mL.

For `CNCCCCN1C(=O)N(CCCCNC)C(=O)C(Cc2cc(Br)cc(Br)c2)(Cc2cc(Br)cc(Br)c2)C1=O.O=C(O)C(F)(F)F.O=C(O)C(F)(F)F`, the MIC (Staphylococcus aureus) was 8 µg/mL, the MIC (Bacillus subtilis) was 4 µg/mL and the MIC (Escherichia coli) was 8 µg/mL. The MIC (Pseudomonas aeruginosa) was 16 µg/mL and the EC50 at 1 h [1] was 73 µg/mL.

Work on `CCCCCCC1(CCCCCC)C(=O)N(CCCCN)C(=O)N(CCCCN)C1=O.O=C(O)C(F)(F)F.O=C(O)C(F)(F)F` yielded an MIC (Staphylococcus aureus) of 16 µg/mL, an MIC (Bacillus subtilis) of 8 µg/mL and an MIC (Escherichia coli) of 32 µg/mL. For the same molecule, the MIC (Pseudomonas aeruginosa) was 64 µg/mL and the EC50 at 1 h [1] was greater than 333 µg/mL.

`NCCCCN1C(=O)N(CCCCN)C(=O)C(Cc2cc(Br)cc(Br)c2)(Cc2ccc(Br)c3ccccc23)C1=O.O=C(O)C(F)(F)F.O=C(O)C(F)(F)F` showed an MIC (Staphylococcus aureus) of 4 µg/mL, an MIC (Bacillus subtilis) of 4 µg/mL and an MIC (Escherichia coli) of 4 µg/mL. For the same molecule, the MIC (Pseudomonas aeruginosa) was 8 µg/mL and the EC50 at 1 h [1] was 47 µg/mL.

Work on `N=C(N)N[C@H]1C[C@H](N2C(=O)N([C@H]3C[C@H](NC(=N)N)C3)C(=O)C(Cc3cc(Br)cc(Br)c3)(Cc3cc(Br)cc(Br)c3)C2=O)C1.O=C(O)C(F)(F)F.O=C(O)C(F)(F)F` yielded an MIC (Staphylococcus aureus) of 2 µg/mL, an MIC (Bacillus subtilis) of 4 µg/mL and an MIC (Escherichia coli) of 4 µg/mL. For the same molecule, the MIC (Pseudomonas aeruginosa) was 8 µg/mL and the EC50 at 1 h [1] was 62 µg/mL.

Work on `N=C(N)NCCCN1C(=O)N(CCCNC(=N)N)C(=O)C(Cc2ccc(Br)c3ccccc23)(Cc2ccc(Br)c3ccccc23)C1=O.O=C(O)C(F)(F)F.O=C(O)C(F)(F)F` yielded an MIC (Staphylococcus aureus) of 2 µg/mL, an MIC (Bacillus subtilis) of 2 µg/mL and an MIC (Escherichia coli) of 4 µg/mL. It also gave an MIC (Pseudomonas aeruginosa) of 8 µg/mL and an EC50 at 1 h [1] of 61 µg/mL.

Work on `N[C@H]1CC[C@H](N2C(=O)N([C@H]3CC[C@H](N)CC3)C(=O)C(Cc3cc(Br)cc(Br)c3)(Cc3cc(Br)cc(Br)c3)C2=O)CC1.O=C(O)C(F)(F)F.O=C(O)C(F)(F)F` yielded an MIC (Staphylococcus aureus) of 2 µg/mL, an MIC (Bacillus subtilis) of 2 µg/mL and an MIC (Escherichia coli) of 2 µg/mL. The MIC (Pseudomonas aeruginosa) was 4 µg/mL and the EC50 at 1 h [1] was 16 µg/mL.

`N=C(N)N[C@H]1C[C@@H](N2C(=O)N([C@H]3C[C@@H](NC(=N)N)C3)C(=O)C(Cc3cc(Br)cc(Br)c3)(Cc3cc(Br)cc(Br)c3)C2=O)C1.O=C(O)C(F)(F)F.O=C(O)C(F)(F)F` showed an MIC (Staphylococcus aureus) of 2 µg/mL, an MIC (Bacillus subtilis) of 2 µg/mL and an MIC (Escherichia coli) of 4 µg/mL. The MIC (Pseudomonas aeruginosa) was 8 µg/mL and the EC50 at 1 h [1] was 75 µg/mL.

`CCCCCCC1(Cc2cc(Br)cc(Br)c2)C(=O)N(CCCCN)C(=O)N(CCCCN)C1=O.O=C(O)C(F)(F)F.O=C(O)C(F)(F)F` gave an MIC (Staphylococcus aureus) of 4 µg/mL, an MIC (Bacillus subtilis) of 4 µg/mL and an MIC (Escherichia coli) of 16 µg/mL. The MIC (Pseudomonas aeruginosa) was 16 µg/mL and the EC50 at 1 h [1] was 144 µg/mL.

`N=C(N)NCCCCCN1C(=O)N(CCCCCNC(=N)N)C(=O)C(Cc2cc(Br)cc(Br)c2)(Cc2cc(Br)cc(Br)c2)C1=O.O=C(O)C(F)(F)F.O=C(O)C(F)(F)F` gave an MIC (Staphylococcus aureus) of 4 µg/mL, an MIC (Bacillus subtilis) of 4 µg/mL and an MIC (Escherichia coli) of 4 µg/mL. For the same molecule, the MIC (Pseudomonas aeruginosa) was 8 µg/mL and the EC50 at 1 h [1] was 29 µg/mL.
